Measurements reported in publication PMC7931638 (Xenobiotica; the fate of foreign compounds in biological …, 2020).
Read-outs that look alike come from different tables or passages of the source.

Experiments:
[1] = in vivo; conditions: male; for half-life: po, Free Elimination half-life
[2] = type: in vivo, mouse; conditions: male mice; for group mean daily body weight gain: 7 d; for average daily feed consumption: 7 d exposure; for survival: all exposure groups, 7 d via feed
[3] = male rats, ref Waidyanatha et al., cited from earlier work
[4] = Stability in dosed-feed formulations; type: physicochemical; conditions: up to 42 d, RE ≤ ± 10% of day 0 value
[5] = type: in vivo, rat; conditions: male rats; for group mean daily body weight gain: 7 d; for average daily feed consumption: 7 d exposure; for survival: all exposure groups, 7 d via feed
[6] = in vivo; conditions: male, B6C3F1/N, mouse; for half-life: Free Elimination half-life
[7] = type: in vivo, rat; conditions: male rats, dose-normalized
How it was run: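 Male rats (272–308 g, 8–9 weeks), singly caged, received dosed feed ad libitum at 338, 1125 or 3750 ppm for 7 days. Control feed followed, with plasma sampled up to 24 h. Free and deconjugated total test compound were measured by LC-MS/MS. Cmax and AUC came from an extravascular model and were normalized to the daily dose (food consumption, concentration, body weight). Gavage values were taken from earlier single-dose work.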

[8] = Hsd:Sprague Dawley SD (rat), B6C3F1/N (mouse)
[9] = gavage 34 mg/kg vs feed 23.4 mg/kg
[10] = gavage 110 mg/kg vs feed 70.5 mg/kg
[11] = gavage 340 mg/kg vs feed 193 mg/kg

Row | Structure (SMILES) | half-life ([1]; Hsd:Sprague Dawley SD, rat) | group mean daily body weight gain ([2]; 338 ppm via feed) | average daily feed consumption ([2]; 338 ppm) | group mean daily body weight gain ([2]; 1125 ppm via feed) | average daily feed consumption ([2]; 1125 ppm) | survival [2] | stability in feed formulations stored at refrigerated temperature [4] | group mean daily body weight gain ([5]; 338 ppm via feed) | average daily feed consumption ([5]; 338 ppm) | group mean daily body weight gain ([5]; 1125 ppm via feed) | average daily feed consumption ([5]; 1125 ppm) | survival [5] | Total plasma elimination half-lives, range over exposure concentrations [6] | half-life ([6]; po) | other results
1 | Oc1ccc(C(c2ccc(O)cc2)(C(F)(F)F)C(F)(F)F)cc1 [BPAF, 2,2-bis(4-hydroxyphenyl)perfluoropropane] | 7.1 h | 0.3 ± 0.5 g | 207 ± 68 g/kg bw/d | 0.1 ± 0.6 g | 211 ± 68 g/kg bw/d | All animals survived until the end of the study | confirmed | 3.38 ± 3.37 g | 69.2 ± 5.8 g/kg bw/d | 2.12 ± 3.68 g | 61.0 ± 11.7 g/kg bw/d | All animals survived until the end of the study | 3.49 to 4.18 h | 6.66 h | Total plasma elimination half-lives, fold longer in rats compared to mice [1, 8]: 2-3 fold; Total Elimination half-life ([1]; Hsd:Sprague Dawley SD, rat): 13.3 h; group mean daily body weight gain ([2]; 3750 ppm via feed): 0.1 ± 0.7 g; feed consumption, fold higher than pre-study control food consumption ([2]; 3750 ppm, probably due to high spillage rate): 1.7 fold; Gavage AUC/D ([3]; single gavage 34 mg/kg, 2019): 11.7 (h*ng/mL)/(mg/kg); Gavage Cmax/D ([3]; single gavage 34 mg/kg, 2019): 1.79 (ng/mL)/(mg/kg); Gavage AUC/D ([3]; single gavage 110 mg/kg, 2019): 11.2 (h*ng/mL)/(mg/kg); Gavage Cmax/D ([3]; single gavage 110 mg/kg, 2019): 1.29 (ng/mL)/(mg/kg); Gavage AUC/D ([3]; single gavage 340 mg/kg, 2019): 14.2 (h*ng/mL)/(mg/kg); Gavage Cmax/D ([3]; single gavage 340 mg/kg, 2019): 1.62 (ng/mL)/(mg/kg); group mean daily body weight gain ([5]; 3750 ppm via feed): −0.4 ± 2.3; average daily feed consumption ([5]; 3750 ppm): 51.5 ± 20.5 g/kg bw/d; Ratio (Gavage/Feed) AUC [7, 9]: 2.3; Ratio (Gavage/Feed) Cmax [7, 9]: 3.9; Ratio (Gavage/Feed) AUC [7, 10]: 1.6; Ratio (Gavage/Feed) Cmax [7, 10]: 2.2; Ratio (Gavage/Feed) AUC [7, 11]: 3.7; Ratio (Gavage/Feed) Cmax [7, 11]: 4.9
2 | O=S(=O)(c1ccc(O)cc1)c1ccc(O)cc1 [BPS, 4,4’-sulfonyldiphenol] | 4.82 h | 0.1 ± 0.4 g | 389 ± 85 g/kg bw/d | 0.1 ± 0.3 g | 381 ± 61 g/kg bw/d | All animals survived until the end of the study | confirmed | 3.7 ± 4.4 g | 68 ± 2.5 g/kg bw/d | 3.7 ± 2.7 g | 68 ± 3.5 g/kg bw/d | All animals survived until the end of the study | 6.11 to 7.89 h | 6.11 h | Free and total Cmax, difference between rats and mice [1, 8]: ≤ 2 fold; Free and total plasma elimination half-lives, difference between rats and mice [1, 8]: ≤ 2 fold; group mean daily body weight gain ([2]; 3375 ppm via feed): 0.1 ± 0.3 g; average daily feed consumption ([2]; 3375 ppm): 348 ± 131 g/kg bw/d; Gavage Cmax/D ([3]; single gavage 34 mg/kg, 2020): 9.2 (ng/mL)/(mg/kg); Gavage Cmax/D ([3]; single gavage 340 mg/kg, 2020): 9.5 (ng/mL)/(mg/kg); group mean daily body weight gain ([5]; 3375 ppm via feed): 2.6 ± 5.9 g; average daily feed consumption ([5]; 3375 ppm): 62 ± 5.1 g/kg bw/d; Free Elimination half-life ([6]; po): 6.82 h
